{
  "source": "ChEMBL document CHEMBL4699443",
  "about": "“Position of lipidation influences anticancer activity of Smac analogs” (Bioorg Med Chem Lett, 2019)",
  "key": {"[1]": {"tested_on": "Jurkat", "experiment": "Antiproliferative activity against human Jurkat cells assessed as growth inhibition after 48 hrs by PrestoBlue dye based fluorescence assay", "format": "functional, cell-based"}, "[2]": {"tested_on": "KOPN-8", "experiment": "Induction of apoptosis in human KOPN8 cells assessed as early apoptotic cells at 10 uM after 168 hrs by AnnexinV/PI-staining based flow cytometry", "format": "functional", "in_short": "(§1)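 KOPN-8 cells treated with 1 or 10 μM compound, alone or as an equimolar two-compound mixture. Cultured for a time course, then stained with annexin V and propidium iodide. Read by flow cytometry; populations gated by annexin V/PI staining, including annexin V+/PI+ double positives.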"}, "[3]": {"tested_on": "KOPN-8", "experiment": "Induction of apoptosis in human KOPN8 cells assessed as early apoptotic cells at 10 uM after 48 hrs by AnnexinV/PI-staining based flow cytometry", "format": "functional", "in_short": "as §1"}, "[4]": {"tested_on": "KOPN-8", "experiment": "Induction of apoptosis in human KOPN8 cells assessed as late apoptotic cells at 10 uM after 168 hrs by AnnexinV/PI-staining based flow cytometry", "format": "functional", "in_short": "as §1"}, "[5]": {"tested_on": "KOPN-8", "experiment": "Induction of apoptosis in human KOPN8 cells assessed as necrotic cells at 10 uM after 24 hrs by AnnexinV/PI-staining based flow cytometry", "format": "functional", "in_short": "as §1"}, "[6]": {"tested_on": "KOPN-8", "experiment": "Induction of apoptosis in human KOPN8 cells assessed as late apoptotic cells at 10 uM after 72 hrs by AnnexinV/PI-staining based flow cytometry", "format": "functional", "in_short": "as §1"}, "[7]": {"tested_on": "KOPN-8", "experiment": "Induction of apoptosis in human KOPN8 cells assessed as necrotic cells at 10 uM after 72 hrs by AnnexinV/PI-staining based flow cytometry", "format": "functional", "in_short": "as §1"}, "[8]": {"tested_on": "KOPN-8", "experiment": "Induction of apoptosis in human KOPN8 cells assessed as early apoptotic cells at 10 uM after 72 hrs by AnnexinV/PI-staining based flow cytometry", "format": "functional", "in_short": "as §1"}, "[9]": {"tested_on": "KOPN-8", "experiment": "Induction of apoptosis in human KOPN8 cells assessed as viable cells at 10 uM after 48 hrs by AnnexinV/PI-staining based flow cytometry", "format": "functional", "details": "read-out: Activity", "in_short": "as §1"}, "[10]": {"tested_on": "THP-1", "experiment": "Antiproliferative activity against human THP1 cells assessed as growth inhibition after 48 hrs by PrestoBlue dye based fluorescence assay", "format": "functional, cell-based", "details": "THP-1, 48 h"}, "[11]": {"tested_on": "NALM-6", "experiment": "Antiproliferative activity against human NALM6 cells assessed as growth inhibition after 48 hrs by PrestoBlue dye based fluorescence assay", "format": "functional, cell-based", "details": "NALM-6, 48 h"}, "[12]": {"tested_on": "KOPN-8", "experiment": "Antiproliferative activity against human KOPN-8 cells assessed as growth inhibition after 48 hrs by PrestoBlue dye based fluorescence assay", "format": "functional, cell-based", "details": "KOPN-8, 48 h"}, "[13]": {"tested_on": "MV4-11", "experiment": "Antiproliferative activity against human MV4-11 cells assessed as growth inhibition after 48 hrs by PrestoBlue dye based fluorescence assay", "format": "functional, cell-based", "details": "MV4-11, 48 h"}, "[14]": {"tested_on": "KOPN-8", "experiment": "Induction of apoptosis in human KOPN8 cells assessed as late apoptotic cells at 10 uM after 48 hrs by AnnexinV/PI-staining based flow cytometry", "format": "functional", "in_short": "as §1"}, "[15]": {"tested_on": "KOPN-8", "experiment": "Induction of apoptosis in human KOPN8 cells assessed as late apoptotic cells at 10 uM after 24 hrs by AnnexinV/PI-staining based flow cytometry", "format": "functional", "in_short": "as §1"}, "[16]": {"tested_on": "KOPN-8", "experiment": "Induction of apoptosis in human KOPN8 cells assessed as necrotic cells at 10 uM after 168 hrs by AnnexinV/PI-staining based flow cytometry", "format": "functional", "in_short": "as §1"}, "[17]": {"tested_on": "KOPN-8", "experiment": "Induction of apoptosis in human KOPN8 cells assessed as necrotic cells at 10 uM after 48 hrs by AnnexinV/PI-staining based flow cytometry", "format": "functional", "in_short": "as §1"}, "[18]": {"tested_on": "TF-1", "experiment": "Antiproliferative activity against human TF1 cells assessed as growth inhibition after 48 hrs by PrestoBlue dye based fluorescence assay", "format": "functional, cell-based", "details": "TF-1, 48 h"}, "[19]": {"tested_on": "MOLT-4", "experiment": "Antiproliferative activity against human MOLT-4 cells assessed as growth inhibition after 48 hrs by PrestoBlue dye based fluorescence assay", "format": "functional, cell-based", "details": "MOLT-4, 48 h"}, "[20]": {"experiment": "Antiproliferative activity against human CEMTL cells assessed as growth inhibition after 48 hrs by PrestoBlue dye based fluorescence assay", "format": "functional, cell-based", "details": "CEM-TL"}, "[21]": {"tested_on": "KOPN-8", "experiment": "Induction of apoptosis in human KOPN8 cells assessed as viable cells at 10 uM after 72 hrs by AnnexinV/PI-staining based flow cytometry", "format": "functional", "details": "read-out: Activity", "in_short": "as §1"}, "[22]": {"tested_on": "KOPN-8", "experiment": "Induction of apoptosis in human KOPN8 cells assessed as viable cells at 10 uM after 24 hrs by AnnexinV/PI-staining based flow cytometry", "format": "functional", "details": "read-out: Activity", "in_short": "as §1"}, "[23]": {"tested_on": "KOPN-8", "experiment": "Induction of apoptosis in human KOPN8 cells assessed as increase in caspase 3/7 activity at 0.1 to 50 uM after 24 hrs by Caspase-glo reagent based microplate reader analysis relative to control", "format": "functional", "details": "dose microM 0.1-50", "in_short": "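MDA-MB-231 or KOPN-8 cells treated at concentrations across 0–50 μM in dose response. Enzymatic activity of caspase-3/7 and caspase-9 measured and expressed as fold increase.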"}, "[24]": {"tested_on": "KOPN-8", "experiment": "Induction of apoptosis in human KOPN8 cells assessed as viable cells at 10 uM after 168 hrs by AnnexinV/PI-staining based flow cytometry", "format": "functional", "details": "read-out: Activity", "in_short": "as §1"}, "[25]": {"tested_on": "KOPN-8", "experiment": "Induction of apoptosis in human KOPN8 cells assessed as early apoptotic cells at 10 uM after 24 hrs by AnnexinV/PI-staining based flow cytometry", "format": "functional", "in_short": "as §1"}, "[26]": {"tested_on": "KOPN-8", "experiment": "Induction of apoptosis in human KOPN8 cells assessed as increase in caspase 9 activity at 0.1 to 50 uM after 24 hrs by Caspase-glo reagent based microplate reader analysis relative to control", "format": "functional", "details": "dose microM 0.1-50, time […]"}},
  "note": "Calls of active or inactive are those of the source. The rule behind the calls is not given here. Non-standard residues stand in square brackets, D forms with d. Residues, ends and D or L forms follow the SMILES beside them. *: point of attachment. Phe(3,5-F2) = N[C@@H](Cc1cc(F)cc(F)c1)C(=O)O; X1 = CCCCCCCCCCCCCCCCCCSCCN*; X3 = CCCCCCCCCCCCCCCCCC*; Ac4c = NC1(C(=O)O)CCC1",
  "data": [
    {"compound": "CCCCCCCCCCCCCCCCCCSCCNC(=O)[C@@H]1CCCN1C(=O)[C@H](CCCNC(=N)N)NC(=O)C1(NC(=O)[C@@H]2CCCN2C(=O)[C@H](Cc2cc(F)cc(F)c2)NC(=O)[C@@H](N)CSCCCCCCCCCCCCCCCCCC)CCC1", "note": "(H-C(X3)[Phe(3,5-F2)]P[Ac4c]RP-X1)", "values": [
      {"measurement": "EC50", "setting": "[1]", "result": 21.7, "unit": "µM"},
      {"measurement": "Activity", "setting": "[2]", "result": 3.81, "unit": "%"},
      {"measurement": "Activity", "setting": "[3]", "result": 1.19, "unit": "%"},
      {"measurement": "Activity", "setting": "[4]", "result": 26.4, "unit": "%"},
      {"measurement": "Activity", "setting": "[5]", "result": 2.04, "unit": "%"},
      {"measurement": "Activity", "setting": "[6]", "result": 6.63, "unit": "%"},
      {"measurement": "Activity", "setting": "[7]", "result": 1.23, "unit": "%"},
      {"measurement": "Activity", "setting": "[8]", "result": 0.58, "unit": "%"},
      {"measurement": "viability at 10 µM", "setting": "[9]", "result": 87.1, "unit": "%"},
      {"measurement": "EC50", "setting": "[10]", "result": 9.5, "unit": "µM"},
      {"measurement": "EC50", "setting": "[11]", "result": 5.6, "unit": "µM"},
      {"measurement": "EC50", "setting": "[12]", "result": 1, "unit": "µM"},
      {"measurement": "EC50", "setting": "[13]", "result": 9.2, "unit": "µM"},
      {"measurement": "Activity", "setting": "[14]", "result": 9.59, "unit": "%"},
      {"measurement": "Activity", "setting": "[15]", "result": 9.22, "unit": "%"},
      {"measurement": "Activity", "setting": "[16]", "result": 1.59, "unit": "%"},
      {"measurement": "Activity", "setting": "[17]", "result": 2.15, "unit": "%"},
      {"measurement": "EC50", "setting": "[18]", "result": 4.2, "unit": "µM"},
      {"measurement": "EC50", "setting": "[19]", "result": 6.5, "unit": "µM"},
      {"measurement": "EC50", "setting": "[20]", "result": 5.9, "unit": "µM"},
      {"measurement": "viability at 10 µM", "setting": "[21]", "result": 91.6, "unit": "%"},
      {"measurement": "viability at 10 µM", "setting": "[22]", "result": 87.7, "unit": "%"},
      {"measurement": "fold change (FC)", "setting": "[23]", "result": 3.6},
      {"measurement": "viability at 10 µM", "setting": "[24]", "result": 68.2, "unit": "%"},
      {"measurement": "Activity", "setting": "[25]", "result": 1.09, "unit": "%"},
      {"measurement": "Activity", "setting": "[26]", "result": "inactive"}
    ]}
  ]
}
